EP2 modulator: EP2 receptor modulators, cAMP readout, primary screen, cell-based, HTRF cAMP, PGE2 stimulation | induction, % at 25 µM | Prostaglandin E2 receptor EP2 subtype (Homo sapiens), P43116 | actives 0.83% (n = 260,000) | EP2-expressing cells, cAMP HTRF FRET, PGE2 co-stimulation | AID 940, 2007;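 active = compounds whose cAMP rise, as percent of the full-agonist control response, exceeds 60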;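 also: rat C6 glioma line stably carrying human EP2 under a CMV promoter; the protocol text gives 20 µM as final concentration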
NPY2 pot ag: NPY-Y2 potentiators or agonists, primary screen, cell-based; cells expressing NPY-Y2, potentiator/agonist read-out; activation, % at 3.6 µM; actives 0.45% (n = 220,000); Neuropeptide Y receptor type 2 (Homo sapiens), P49146; in the data active = activation above about 27%;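 also: cells stimulated with NPY near EC25 plus isoproterenol at EC100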
PGE2 EP2 inh: human EP2 receptor antagonists, primary screen, TR-FRET cAMP, C6 glioma cells; Prostaglandin E2 receptor EP2 subtype (Homo sapiens), P43116; C6 glioma cells expressing human EP2; cells stimulated with saturating PGE2; inhibition, % at 25 µM; actives 0.52% (n = 260,000);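 active = percent inhibition above 40 after rounding to a whole number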;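 also: rat C6 glioma host cells with rolipram phosphodiesterase inhibitor present; the protocol text gives 20 µM as final concentration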
NPY-Y1 antag: NPY-Y1 receptor antagonists, primary screen, cell-based. Neuropeptide Y receptor type 1 (Homo sapiens), P25929. HEK293-CNG Y1 cells, membrane potential fluorescence; NPY at EC95, then isoproterenol. inhibition, % at 3.6 µM. actives 1% (n = 200,000). AID 1040, 2008;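 active = inhibition above the campaign mean inhibition of all tested compounds plus 3 SD, cut at about 20% in these data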
Target sequence (P25929 whole entry, looked up): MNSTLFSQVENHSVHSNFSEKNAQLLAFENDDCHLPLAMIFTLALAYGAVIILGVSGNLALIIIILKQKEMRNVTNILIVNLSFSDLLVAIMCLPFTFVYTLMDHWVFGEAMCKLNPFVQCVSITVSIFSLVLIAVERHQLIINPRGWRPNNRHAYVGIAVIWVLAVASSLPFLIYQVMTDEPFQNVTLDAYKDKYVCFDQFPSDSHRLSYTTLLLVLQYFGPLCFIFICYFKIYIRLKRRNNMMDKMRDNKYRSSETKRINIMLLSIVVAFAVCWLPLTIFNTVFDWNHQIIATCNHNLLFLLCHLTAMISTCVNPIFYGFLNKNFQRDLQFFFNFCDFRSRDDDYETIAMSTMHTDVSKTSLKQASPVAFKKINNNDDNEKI
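Material: HEK293 Y1/CNG channel cell line; also added: NPY (25 nM), isoproterenol (1 µM), Ro 20-1724 (25 µM); doses: one concentration, 3.6 µM, in 0.4% DMSO; schedule: compound incubation 1 h at room temperature, readout 45 min post-stimulation; technique: membrane potential fluorescence; measure: fluorescence ratio normalized to % inhibition between controls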
NPY-Y1 PAM-ag: NPY-Y1 receptor potentiators or agonists, primary screen, cell-based; actives 0.37% (n = 220,000); NPY-Y1 expressing cells, potentiator/agonist activation; activation, % at 3.6 µM; Neuropeptide Y receptor type 1 (Homo sapiens), P25929; in the data active = activation above about 33%, passing the limit was not always enough;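 also: cells stimulated with NPY at EC10 then isoproterenol at EC100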
NPY-Y2 antag: NPY-Y2 receptor antagonists, primary screen, cell-based; Neuropeptide Y receptor type 2 (Homo sapiens), P49146; actives 0.99% (n = 140,000); NPY-Y2 expressing cells, antagonist mode; inhibition, % at 2.7 µM; in the data active = inhibition above about 17%
NPY-Y2 confirm: NPY-Y2 potentiators or agonists, confirmation, cell-based; shares compounds with NPY2 pot ag; cell-based NPY-Y2 potentiator/agonist assay; activation, % at 3.6 µM; actives 20% (n = 450); in the data active = activation above about 33%
NPY-Y1 potentiator: NPY-Y1 potentiators or agonists, counter-screen for NPY-Y2 potentiator project, cell-based, fluorescence; shares compounds with NPY2 pot ag; Y1 HEK293-CNG cells, membrane potential fluorescence; activation, % at 3.6 µM; actives 20% (n = 450); AID 1651, 2009; in the data active = activation above about 45%;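 also: cells stimulated with submaximal NPY then isoproterenol with phosphodiesterase inhibitor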
NPY-Y1 agonist 2: NPY-Y1 direct agonists, selectivity assay for NPY-Y2 potentiator project, cell-based, fluorescence; shares compounds with NPY2 pot ag; HEK293 Y1-CNGC, membrane potential fluorescence, agonism; activation, % at 3.6 µM; actives 37% (n = 450); AID 1702, 2009;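 active = activation above the mean of DMSO-only control wells plus 3 SD, cut at about 18% in these data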;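 also: cells stimulated with 1 µM isoproterenol plus the PDE inhibitor Ro 20-1724; Y1 agonists lower the membrane potential dye signal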
CNGC inh: CNGC cAMP sensor activity inhibitors, counter-screen for NPY-Y2 potentiator project, cell-based, HEK293-CNG parental, membrane potential fluorescence. shares compounds with NPY2 pot ag. isoproterenol cAMP. inhibition, % at 3.6 µM. actives 32% (n = 450);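 active = inhibition above the control-well mean plus 3 SD of those wells, cut at about 22% in these data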
NPY-Y2 ag 2: NPY-Y2 direct agonists, counter-screen for NPY-Y2 potentiator project, cell-based, fluorescence | shares compounds with NPY2 pot ag | HEK293 Y2/CNGC cells, membrane potential fluorescence, agonist mode | activation, % at 3.6 µM | actives 56% (n = 450) | AID 1710, 2009;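 active = activation above the mean of solvent-only control wells plus 3 SD, cut at about 10% in these data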;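 also: cells stimulated by isoproterenol with no NPY added so direct agonism is tested; agonism lowers probe fluorescence through less cAMP and CNG channel opening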
Each line names hits and unclear results; the compound was inactive in the other large screens (follow-up assays come after a bar, where shown). A selection: hits, their analogues and other compounds. The true share with any hit is near 2.8%.

Cc1cc(C)n(-c2ccc(S(=O)(=O)O)cc2)n1	none (no result: NPY2 pot ag, NPY-Y1 antag, NPY-Y1 PAM-ag, NPY-Y2 antag)
COc1ccnc(Cn2nc3c(C)cc4ccccc4n3c2=O)c1OC	none (no result: NPY2 pot ag, PGE2 EP2 inh, NPY-Y1 antag, NPY-Y1 PAM-ag, NPY-Y2 antag)
O=C(NNS(=O)(=O)c1ccc(Br)cc1)c1c(O)c2ccccc2[nH]c1=O	none (no result: NPY2 pot ag, NPY-Y1 antag, NPY-Y1 PAM-ag, NPY-Y2 antag)
O=C(CN1C(=O)C2CCCN2S(=O)(=O)c2ccccc21)NCc1ccccc1 (centres undefined)	none (no result: NPY2 pot ag, NPY-Y1 antag, NPY-Y1 PAM-ag, NPY-Y2 antag)
COc1ccccc1NC(=O)N(Cc1cc2ccc(C)c(C)c2[nH]c1=O)C1CCCCC1	none (no result: NPY2 pot ag, NPY-Y1 antag, NPY-Y1 PAM-ag, NPY-Y2 antag)
COc1ccc(Cn2cnc3c(NS(C)(=O)=O)c(C)c(C)cc32)cc1	NPY2 pot ag 35 | NPY-Y2 confirm inactive | NPY-Y1 potentiator inactive | NPY-Y1 agonist 2 inactive | CNGC inh inactive | NPY-Y2 ag 2 21
COc1ccc(-c2csc(NC(=O)c3ccccc3NS(=O)(=O)c3ccc(C)cc3)n2)cc1	NPY2 pot ag 65 | NPY-Y2 confirm inactive | NPY-Y1 potentiator inactive | NPY-Y1 agonist 2 inactive | CNGC inh inactive | NPY-Y2 ag 2 25
O=C(Cc1ccccc1)Nc1cc(Cl)ccc1Sc1ccccc1	none
COc1ccc(N=c2cc(-c3ccc(OC)cc3)oc3ccccc23)cc1	NPY2 pot ag 30 | NPY-Y2 confirm 52 | NPY-Y1 potentiator 74 | NPY-Y1 agonist 2 61 | CNGC inh 53 | NPY-Y2 ag 2 54
Nc1cc(-c2ccc(Br)cc2)nn1Cc1ccccc1	NPY2 pot ag 36 (no result: NPY-Y2 antag) | NPY-Y2 confirm inactive | NPY-Y1 potentiator inactive | NPY-Y1 agonist 2 inactive | CNGC inh inactive | NPY-Y2 ag 2 28

Assay outcomes from PubChem.
